≈ marks a conversion by molar mass, not a printed value. Like-named read-outs stand apart in the source and are kept apart here.

Six molecules from PMC7655718 (The Journal of antibiotics, 2020) can be followed below.

In assay [1] the test system is S. aureus ATCC 33592 (Sa92). Briefly: MIC, microdilution with resazurin. The class given is cell-based. The note with it: Staphylococcus aureus, ATCC33592, read-out: MIC Sa92. Summed up:
(§1)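 Compounds dissolved in DMSO at 2 mg/mL. Overnight blood-agar colonies were suspended in PBS to 0.5 McFarland, then diluted in Mueller Hinton broth to about 1x10^6 cfu/mL with resazurin (1:1000 of 0.1% w/v stock). Twofold DMSO dilutions were added 1:40, giving 50 to 0.4 μg/mL at 2.5% DMSO. Incubation was 35 °C for 16-20 h. Blue/non-turbid wells counted as inhibited, pink/turbid as grown.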
For orientation: In broth dilution the organism is exposed to a series of concentrations in liquid medium.

In assay [2] the test system is tested Gram-positive bacterial strains. Briefly: MIC, text summary over tested Gram-positive strains. It counts as cell-based.
Assay [3] has as its system S. aureus ATCC 33599 (MRSA). Briefly: BacLight membrane permeability assay. The note with it: versus positive control vancomycin. It counts as cell-based, Staphylococcus aureus.
Assay [4] concerns S. aureus ATCC 700699 (Sa99). The assay can be described thus: MIC, microdilution with resazurin. The class given is cell-based. The note with it: Staphylococcus aureus, ATCC700699, read-out: MIC Sa99. Summed up: as §1
In assay [5] the test system is S. epidermidis 700296 (Se). The assay can be described thus: MIC, microdilution with resazurin. The class given is cell-based. The note with it: Staphylococcus epidermidis, read-out: MIC Se. Summed up: as §1
The test system of assay [6] is tested A. baumannii strains. The assay can be described thus: MIC, text summary over A. baumannii strains. It counts as cell-based, Acinetobacter baumannii. Summed up:
as §1

Assay [7] deals with S. aureus ATCC 25923 (Sa23). The assay can be described thus: MIC, microdilution with resazurin. It counts as cell-based. The note with it: Staphylococcus aureus, ATCC25923, read-out: MIC Sa23. In short, it runs like this: as §1
The test system of assay [8] is B. subtilis ATCC 6623 (Bs). The assay can be described thus: MIC, microdilution with resazurin. It counts as cell-based, Bacillus subtilis. The note with it: Bacillus subtilis, ATCC6623, read-out: MIC Bs.
For assay [9], the system named is A. baumannii ATCC 19606 (Ab06). Briefly: BacLight membrane permeability assay. The class given is cell-based, Acinetobacter baumannii. The note with it: Ab06, versus positive control colistin at comparable MIC.
Assay [10] has as its system S. aureus ATCC 33591 (Sa91). The assay can be described thus: MIC, microdilution with resazurin. The note with it: Staphylococcus aureus, ATCC33591, read-out: MIC Sa91. The class given is cell-based. In short, it runs like this: as §1
Assay [11] concerns S. aureus BAA-2312 (Sa12). The assay can be described thus: MIC, microdilution with resazurin. The note with it: Staphylococcus aureus, BAA2312, read-out: MIC Sa12. The class given is cell-based. Summed up: as §1
In assay [12] the test system is A. baumannii ATCC 747 (Ab47). Briefly: MIC, microdilution with resazurin. It counts as cell-based, Acinetobacter baumannii. The note with it: for MIC: Acinetobacter baumannii, ATCC747, read-out: MIC Ab47; for MIC Ab47: A. baumannii ATCC 747. Summed up:
as §1

Assay [13] deals with A. baumannii ATCC 19606 (type strain, Ab06). Briefly: MIC and MBC. The class given is cell-based, Acinetobacter baumannii. The note with it: for MIC Ab06: A. baumannii ATCC 19606 (type strain). In short, it runs like this:
as §1

The test system of assay [14] is S. aureus ATCC 25923 biofilm formation. The assay can be described thus: Biofilm inhibition assay. The note with it: 2xMIC, MIC and 0.5xMIC concentrations, 24 hours. The class given is cell-based, Staphylococcus aureus. Summed up:
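Blood-agar culture was suspended in PBS (0.5 McFarland), then diluted 1:100 in yeast extract casamino acid broth (about 1x10^6 cfu/mL). Compound at 2xMIC, MIC and 0.5xMIC was added before biofilm formation, in triplicate, with broth-only and bacteria+DMSO controls. Incubation was 35 °C for 24 h. Wells were PBS-washed, dried, stained with 0.1% crystal violet, solubilised in 33% acetic acid and read at 620 nm. % inhibition = [1−(ODcompound−ODbroth)/(ODdmso−ODbroth)]×100, from mean and SD.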

Assay [15] deals with human embryonic kidney cell line (HEK293). Briefly: Toxicity against HEK293 cell line. It counts as cell-based. The note with it: HEK293 IC50 over MIC; as high as.
The subject of assay [16] is S. aureus ATCC 25923 preformed biofilm. Briefly: Biofilm destruction assay. The note with it: 2xMIC. The class given is cell-based, Staphylococcus aureus. Summed up:
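Biofilm was first grown in 96-well plates for 24 h at 35 °C and washed with PBS to remove unadhered cells. Fresh yeast extract casamino acid broth was added with compound at 2xMIC, MIC or 0.5xMIC, or DMSO, in triplicate, plus broth-only wells. Incubation was 35 °C for 24 h. Crystal violet was stained, solubilised and read at 620 nm. % destruction = [1−(ODcompound−ODbroth)/(ODdmso−ODbroth)]×100, from triplicate means.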

For assay [17], the system named is A. baumannii ATCC BAA-1605 (Ab05). Briefly: MIC, microdilution with resazurin. The class given is cell-based, Acinetobacter baumannii. Summed up: as §1
The next assay has as its system A. baumannii ATCC 19606. The assay can be described thus: Time kill assay. The note with it: 4xMIC; for time kill effect: 24 hours at 35 °C. The class given is cell-based, Acinetobacter baumannii. In short, it runs like this:
(§2)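 Growth curves by optical density set the log phase. Log-phase bacteria (about 2 h shaking in Mueller Hinton broth II) were diluted in warm broth to about 3x10^6 cfu/mL. They were exposed to compound at 4xMIC (other multiples where indicated), in triplicate, at 35 °C. Colistin (A. baumannii) or vancomycin (S. aureus) and DMSO were included. Samples at 0, 2, 4, 6, 8, 10, 12 and 24 h were counted by drop plate on blood agar (18-24 h, 35 °C). Log cfu/mL was plotted against time.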

Assay [18] deals with S. aureus ATCC 33599 (MRSA). Briefly: MIC and MBC. The class given is cell-based, Staphylococcus aureus. Further details: MBC as multiple of the MIC: unit not given beside the values. Summed up:
as §1

The subject of assay [19] is S. aureus ATCC 33599 (MRSA). The assay can be described thus: Time kill assay. It counts as cell-based, Staphylococcus aureus. Summed up: as §2
The mark [20] stands for this setting: Acinetobacter baumannii, ATCC19606.
Setting [21] is: Acinetobacter baumannii, ATCC19606, read-out: MIC Ab06.
Setting [22] is: Staphylococcus aureus, ATCC33599|MRSA.

For `O=C(O)c1ccc(-n2cc(/C=N/Nc3ccc(F)c(Cl)c3)c(-c3ccc4ccccc4c3)n2)cc1` [Compound 22], the MIC in assay [1] was determined as 1.56 µg/mL (≈ 3.22 µM); in [4], 0.78 µg/mL (≈ 1.61 µM); in assay [5], 3.12 µg/mL (≈ 6.44 µM); in [7], 3.12 µg/mL (≈ 6.44 µM); in assay [8], 6.25 µg/mL (≈ 12.9 µM); in assay [10] it was 6.25 µg/mL (≈ 12.9 µM). Also, the minimal inhibitory concentration (MIC) in [11] is 3.12 µg/mL (≈ 6.44 µM); in assay [12], 12.5 µg/mL (≈ 25.8 µM); in [13] (setting [20]), 6.25 µg/mL (≈ 12.9 µM); in [13] (setting [21]) it was 6.25 µg/mL (≈ 12.9 µM). Moreover, in assay [2], the “antimicrobial activity against the tested strains” value (from here on “antimicrobial activity”) was “potent inhibitors of tested Gram-positive strains”. For the same molecule, the “membrane disruption activity, PI/SYTO-9 ratio” value in [3] is reported as “more potent membrane disruption activity than vancomycin”. Also, in assay [6], the “activity against A. baumannii strains” value is “moderate growth inhibitor”. The “membrane disrupting ability, PI/SYTO-9 ratio” value in assay [9] is “better membrane disrupting ability”. Further, the MBC in assay [13] (setting [20]) came out at 50 µg/mL (≈ 103 µM).
`O=C(O)c1ccc(-n2cc(/C=N/Nc3cc(F)ccc3F)c(-c3ccc4ccccc4c3)n2)cc1` [Compound 19]: the MIC in [1] came out at 1.56 µg/mL (≈ 3.33 µM); in [4], 0.78 µg/mL (≈ 1.67 µM); in assay [5], 3.12 µg/mL (≈ 6.67 µM); in [7] it was 1.56 µg/mL (≈ 3.33 µM); in [8], 3.12 µg/mL (≈ 6.67 µM); in assay [10], 3.12 µg/mL (≈ 6.67 µM). Further, the MIC is 3.12 µg/mL (≈ 6.67 µM) in assay [11], more than 50 µg/mL in assay [12] and more than 50 µg/mL in [13] (setting [21]). Further, in assay [2], the “antimicrobial activity” value was “enhanced activity against all the tested strains”. For the same molecule, in [14], the “inhibition of biofilm formation” value was “most effective compound”. Besides, the “membrane disruption activity, PI/SYTO-9 ratio” value in [3] was “more potent membrane disruption activity than vancomycin”. Moreover, the “selectivity factor (IC50/MIC)” value in [15] was not above 48.7. Also, in assay [16], the “destruction of preformed biofilm” value is “potent activity”.
Take `O=C(O)c1ccc(-n2cc(/C=N/Nc3ccc(Br)cc3)c(-c3ccc4ccccc4c3)n2)cc1` [Compound 18]: the “MIC Ab05” value in assay [17] is on record as “moderate growth inhibitor”. For the same molecule, the MIC in assay [1] stood at 3.12 µg/mL (≈ 6.11 µM); in [4], 0.78 µg/mL (≈ 1.53 µM); in assay [5] it was 12.5 µg/mL (≈ 24.4 µM); in assay [7], 6.25 µg/mL (≈ 12.2 µM); in assay [8], 6.25 µg/mL (≈ 12.2 µM); in [10], 12.5 µg/mL (≈ 24.4 µM). Besides, the MIC in assay [11] worked out at 12.5 µg/mL (≈ 24.4 µM); in assay [12] it was 6.25 µg/mL (≈ 12.2 µM); in assay [13] (setting [20]), 1.56 µg/mL (≈ 3.05 µM); in assay [13] (setting [21]), 1.56 µg/mL (≈ 3.05 µM). Besides, in the assay on A. baumannii ATCC 19606, the “time kill effect” value is “bacteriostatic effect”. The “increase in log10 cfu/mL of the bacterial population” value with A. baumannii ATCC 19606 (through 24 hours) is not above 2 fold. Moreover, the “MIC Ab47” value in [12] is given as “moderate growth inhibitor”. The molecule further displayed an MBC in [13] (setting [20]) of 12.5 µg/mL (≈ 24.4 µM).
Consider `O=C(O)c1ccc(-n2cc(/C=N/Nc3cccc(Br)c3)c(-c3ccc4ccccc4c3)n2)cc1` [Compound 17], for which, in assay [17], the “MIC Ab05” value is “did not inhibit the growth”. The MIC in assay [1] came to 1.56 µg/mL (≈ 3.05 µM); in assay [4], 1.56 µg/mL (≈ 3.05 µM); in assay [5] it was 6.25 µg/mL (≈ 12.2 µM); in assay [7], 6.25 µg/mL (≈ 12.2 µM); in assay [8], 3.12 µg/mL (≈ 6.11 µM); in assay [10] it was 6.25 µg/mL (≈ 12.2 µM). Also, the MIC was 6.25 µg/mL (≈ 12.2 µM) in assay [11], more than 50 µg/mL in assay [12] and 12.5 µg/mL (≈ 24.4 µM) in assay [13] (setting [21]). The “MIC Ab47” value in assay [12] is given as “did not inhibit the growth”. In assay [13], the “MIC Ab06” value was “moderately inhibited the growth”.
With `O=C(O)c1ccc(-n2cc(/C=N/Nc3ccc(Cl)cc3Cl)c(-c3ccc4ccccc4c3)n2)cc1` [Compound 20], the “MBC as multiple of the MIC” value in assay [18] (S. aureus ATCC 33599 (MRSA)) stood at 8. Moreover, the MBC in [18] (setting [22]) came out at 6.25 µg/mL (≈ 12.5 µM). The MIC in [18] (setting [22]) amounted to 0.78 µg/mL (≈ 1.56 µM); in assay [1], 0.78 µg/mL (≈ 1.56 µM); in [4], 0.78 µg/mL (≈ 1.56 µM); in assay [5], 3.12 µg/mL (≈ 6.23 µM); in assay [7], 3.12 µg/mL (≈ 6.23 µM); in assay [8], 3.12 µg/mL (≈ 6.23 µM). For the same molecule, the MIC in assay [10] is 6.25 µg/mL (≈ 12.5 µM); in assay [11], 3.12 µg/mL (≈ 6.23 µM); in assay [12], more than 50 µg/mL; in assay [13] (setting [21]), more than 50 µg/mL. In assay [2], the “antimicrobial activity” value is recorded as “enhanced activity against all the tested strains”. For the same molecule, the “membrane disruption activity, PI/SYTO-9 ratio” value in [3] was “more potent membrane disruption activity than vancomycin”. Moreover, the “time kill effect” value in assay [19] (4xMIC, 24 hours at 35 °C) is “mild bactericidal effect”; in assay [19] (8xMIC), “strongly bactericidal”. Moreover, in assay [19] (8xMIC), the “time to kill all bacteria” value was not above 4 h. For the same molecule, the “selectivity factor (IC50/MIC)” value in assay [15] is not above 48.7.
As to colistin [reference compound], in [17], the “MIC Ab05” value stood at 3.125 µg/mL. Also, in the assay on A. baumannii ATCC 19606, the “time to completely kill the starting population” value was not above 4 h and the “time kill effect” value is listed as “immediate bactericidal effect”. In addition, the “MIC Ab47” value in assay [12] worked out at 1.56 µg/mL. Moreover, the “MIC Ab06” value in assay [13] worked out at 3.125 µg/mL. Moreover, the MIC in assay [13] (A. baumannii ATCC 19606, Table 2) amounted to 3.125 µg/mL. In assay [13] (A. baumannii ATCC 19606, concentration killing 99.9% or greater), this molecule came in with an MBC of 6.25 µg/mL.

As usually defined, the MIC is the least concentration at which growth counts as inhibited. As a reminder, the MBC is the smallest concentration meeting the test's criterion for killing.
